Screening results (PubChem BioAssay)
DENV2 CPE rescue: DENV2-induced cell death inhibition; CPE inhibition, % at 9.99 µM; AID 651640; 1.7% of 350,000 active; DENV2-infected cells, cytopathic effect rescue, plate reader; in the data active = CPE inhibition above about 20%, passing the limit was not always enough; inconclusive = no clear call, values can overlap the other calls; tested in BHK-21 cells
SIRT5 inh: inhibitors of human sirtuin-5 desuccinylase | Q9NXA8 | Purified SirT5, succinyl-peptide AMC, trypsin-coupled fluorescence | inhibition, % at 15 µM | 1.1% of 330,000 active | AID 652115; in the data active = inhibition above about 15%; inconclusive = no clear call, values can overlap the other calls
E-selectin induc: E-selectin induction on HUVECs; activation, % at 7.58 µM; 0.37% of 260,000 active; P16581; HUVEC E-selectin immunofluorescence imaging; normalized: neutral wells 0, TNF-alpha wells 100; AID 686992;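 active = mean E-selectin-positive cell signal at least 10% of the positive control, reached in at least 60% of replicates, without over 20% cell loss; inconclusive = no rule given, readout overlaps actives, possibly toxicity-flagged; inactive = the rest, including those meeting only one limit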
Target sequence (P16581 whole entry, looked up): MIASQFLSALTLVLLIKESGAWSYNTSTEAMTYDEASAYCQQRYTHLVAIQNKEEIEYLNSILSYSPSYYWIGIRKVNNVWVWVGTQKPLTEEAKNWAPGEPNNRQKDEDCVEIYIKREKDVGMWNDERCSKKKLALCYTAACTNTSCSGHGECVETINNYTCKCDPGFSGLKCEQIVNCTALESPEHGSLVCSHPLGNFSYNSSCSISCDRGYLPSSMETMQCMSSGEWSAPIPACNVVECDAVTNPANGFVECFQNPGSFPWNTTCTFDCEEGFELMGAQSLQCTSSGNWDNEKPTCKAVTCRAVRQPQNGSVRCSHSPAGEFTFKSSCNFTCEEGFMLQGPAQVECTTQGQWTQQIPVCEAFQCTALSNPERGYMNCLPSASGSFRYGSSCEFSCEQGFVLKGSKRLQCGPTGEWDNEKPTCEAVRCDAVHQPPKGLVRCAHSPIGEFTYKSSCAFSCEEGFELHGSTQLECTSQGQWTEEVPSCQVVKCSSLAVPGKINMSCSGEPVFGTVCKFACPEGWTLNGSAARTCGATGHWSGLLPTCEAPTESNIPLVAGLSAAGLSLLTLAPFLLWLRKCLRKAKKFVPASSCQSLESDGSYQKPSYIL
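Assay system: HUVEC primary endothelial cells. Input: 3,000 HUVEC seeded per well. Doses: one compound dose added by pin transfer. Read-out basis: % PE-positive cells. Benchmarks: TNF-alpha high, DMSO low. Detection: immunofluorescence imaging. Buffer or medium: EGM-2, gelatin.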
A number is an active result; – = inactive; ? = inconclusive; · = not tested or not shown; ! = not confirmed by another sample. Shown are actives, neighbours in structure and some others; about 2.9% of the full set was active somewhere.

SMILES	DENV2 CPE rescue	SIRT5 inh	E-selectin induc
Cc1ccc(Cn2c(N)nc3ccccc32)cc1	–	–	·
Cc1cc(F)ccc1C(O)c1ncc(-c2ccccc2Cl)[nH]1 (centres undefined)	?	–	–
COCC#Cc1cnc2c(c1)C(=O)N([C@H](C)CO)C[C@H](C)[C@@H](CN(C)C(=O)C1CC1)O2	–	–	–
C[C@H]1CN([C@@H](C)CO)S(=O)(=O)c2ccc(C#CC3(O)CCCC3)cc2O[C@@H]1CN(C)C(=O)Cc1cccnc1	–	–	–
CCCCC(OC(=O)c1ccco1)C(=O)NCc1ccc(C)cc1 (centres undefined)	–	–	·
Cc1cc([N+](=O)[O-])c(C)cc1-c1ccc(/C=N/NC(=O)Cn2nnnc2N)o1	–	–	·
C[C@@H]1CCCCO[C@H](CN(C)Cc2ccc(Cl)c(Cl)c2)[C@@H](C)CN([C@H](C)CO)C(=O)c2cc(NC(=O)c3ccncc3)ccc2O1	–	–	–
C[C@H](CO)N1C[C@H](C)[C@@H](CN(C)Cc2ccccc2)Oc2c(cccc2N(C)C)C1=O	–	–	·
C[C@H]1CN([C@@H](C)CO)C(=O)c2cc(NC(=O)c3ccncc3)ccc2O[C@@H]1CN(C)Cc1ccc(Cl)c(Cl)c1	–	–	–
O=S(=O)(c1ccc(F)cc1)N1CCCCN2[C@H](C1)[C@@H](c1ccc(C#CC3CC3)cc1)[C@@H]2CO	–	–	–
CCCC#Cc1ccc2c(c1)O[C@@H](CN(C)CC1CCCC1)[C@H](C)CN([C@H](C)CO)S2(=O)=O	60	·	–
O=C(c1ccccc1)N1CC[C@@H]2[C@H](CO)Nc3ccc(C#CC4CCCCC4)cc3[C@@H]21	–	–	–
O=C(NCCN1CCOCC1)c1ccc(Cl)c([N+](=O)[O-])c1	–	–	–
COc1ccc(C)cc1S(=O)(=O)N(C)CC(=O)NCc1ccncc1	–	–	·
C[C@H](CO)N1C[C@H](C)[C@@H](CN(C)C(=O)c2ccccc2)OCCCC[C@H](C)Oc2ccc(NC(=O)C3CCCCC3)cc2C1=O	34	–	–
COc1ccc(NC(=O)Nc2ccc3c(c2)C(=O)N([C@@H](C)CO)C[C@H](C)[C@@H](CN(C)S(=O)(=O)c2ccccc2)OCCCC[C@H](C)O3)cc1	–	–	·
CC(C)CC#Cc1ccc2c(c1)O[C@@H](CN(C)C(=O)C1CC1)[C@@H](C)CN([C@H](C)CO)S2(=O)=O	·	·	–
Cc1ccc2c(c1)-n1c(nc3ccc(Cl)cc3c1=O)C(CC(C)C)NC2=O (centres undefined)	·	·	–
CNC[C@@H]1OCCCC[C@H](C)Oc2ccc(NS(=O)(=O)c3ccc(Cl)cc3)cc2C(=O)N([C@@H](C)CO)C[C@@H]1C	–	–	–
Cn1nc(C(=O)Nc2ccc(-n3cnnn3)cc2)c2ccccc2c1=O	–	–	–
C[C@@H]1CN([C@H](C)CO)C(=O)c2cc(NC(=O)C3CCCCC3)ccc2O[C@@H](C)CCCCO[C@@H]1CN(C)Cc1ccccc1	–	–	–
CCS(=O)(=O)N1CCN(Cc2c[nH]c3ccccc23)CC1	–	·	–
COc1ccccc1NC(=O)N1C[C@H](O)COC[C@H]2O[C@@H](CC(=O)NCCc3ccccc3)CC[C@@H]21	–	–	–
Cc1ccc(C(=O)NC(=S)N(C)C2CCCCC2)cc1Br	–	–	–
CO[C@H]1/C=C/O[C@@]2(C)Oc3c(C)c(O)c4c(O)c(c5c(c4c3C2=O)NC2(CCN(CC(C)C)CC2)N=5)=NC(=O)/C(C)=C\C=C\[C@H](C)[C@H](O)[C@@H](C)[C@@H](O)[C@@H](C)[C@H](OC(C)=O)[C@@H]1C	110	·	·
SMILES	DENV2 CPE rescue	SIRT5 inh	E-selectin induc
c1ccc(Nc2cccc3c(Nc4ccccc4)cccc23)cc1	·	–	–
CCOc1ccc(CCN2C(=S)N([C@@H](Cc3ccc(O)cc3)CN3CCC[C@@H]3CN3C(=S)NC[C@@H]3CC(C)C)C[C@@H]2CC(C)C)cc1	21.9	–	–
C[C@@H]1CN([C@@H](C)CO)S(=O)(=O)c2ccc(C3=CCCC3)cc2O[C@@H]1CN(C)C(=O)CC1CC1	–	–	–
COc1ccc(/C=N/NC(=O)c2ccn[nH]2)cc1Cn1nc(C)c([N+](=O)[O-])c1C	–	–	·
Cc1ccc(C(=O)OC(C)CN2CCN(C)CC2)cc1 (centres undefined)	?	22.1	·
CCC(C(=O)NC(C)(C)C)N(Cc1cccs1)C(=O)CNS(=O)(=O)c1ccccc1 (centres undefined)	–	–	–
CCS(=O)(=O)N1CC(=O)N2[C@H](CO)[C@@H](c3ccc(C#CCC(C)C)cc3)[C@@H]2C1	47.7	–	–
C[C@H]1CN([C@@H](C)CO)C(=O)c2cccc(N(C)C)c2O[C@H]1CN(C)C	–	–	–
CC(C)NC(=O)N1CCCCN2[C@H](C1)[C@H](c1ccc(C#CC3CC3)cc1)[C@@H]2CO	–	–	–
CCCCCCn1c(=O)n2n(c1=O)[C@@H]1CN(S(=O)(=O)c3ccc(C)cc3)C[C@]1(O)[C@@H](OC(=O)NCC1CCCCC1)C2	–	–	–
O=C(COC(=O)c1cccc(S(=O)(=O)N2CCCCCC2)c1)Nc1ccccc1C(F)(F)F	–	–	–
COc1cccc(CC(=O)OCC(=O)Nc2nnc(-c3ccccc3)o2)c1	103	–	–
C[C@H]1CCCCO[C@H](CN(C)C(=O)Nc2ccc(F)cc2)[C@@H](C)CN([C@@H](C)CO)C(=O)c2cc(NS(=O)(=O)c3ccc(F)cc3)ccc2O1	27	·	–
O=C(Oc1cccc(C(=S)N2CCOCC2)c1)c1ccc([N+](=O)[O-])cc1[N+](=O)[O-]	–	101	–
COc1ccc(S(=O)(=O)N[C@H]2C=C[C@@H](CC(=O)NCCc3ccccc3)O[C@@H]2CO)cc1	24	–	–
COc1ccccc1NC(=S)N1CCN(Cc2ccccc2)CC1	–	–	–
C[C@H]1CN([C@@H](C)CO)C(=O)c2cc(NC(=O)CCC(F)(F)F)ccc2O[C@H]1CN(C)Cc1ccc(Cl)c(Cl)c1	–	–	–
CCOC(=O)C1CCN(C(=O)c2cccc(NC3=NC4CS(=O)(=O)CC4S3)c2)CC1 (centres undefined)	–	–	–
Cn1cccc1-c1cc(C(=O)N2CCc3c([nH]c4ccccc34)C2c2ccccn2)[nH]n1 (centres undefined)	–	–	·
COc1ccccc1S(=O)(=O)N[C@H]1C=C[C@H](CC(=O)NCc2cccc(F)c2)O[C@H]1CO	28	–	–
Cc1ccc(C(=O)OCC(=O)Nc2ccccc2C(F)(F)F)cc1S(=O)(=O)N1CCCCC1	101.1	–	–
COc1cc(CN2C[C@@H]3N[C@H](C2)C3c2ccc(/C=C/c3ccccc3)cc2)cc(OC)c1 (some centres undefined)	–	·	–
CN1CCN(/N=C/c2ccc(OCc3ccccc3)cc2)CC1	23.5	–	–
O=C(O)C1CCN(c2nc(-c3ccccc3)c3cc(Br)ccc3n2)CC1	–	–	34
COc1ccc(S(=O)(=O)Nc2ccc3c(c2)C(=O)N([C@@H](C)CO)C[C@H](C)[C@@H](CN(C)S(=O)(=O)c2ccccc2)OCCCC[C@@H](C)O3)cc1	–	20.8	–
O=C(O)c1ccccc1-c1c2cc(I)c(=O)c(I)c-2oc2c(I)c(O)c(I)cc12	?	29.4	–
O=C(N[C@@H]1CC[C@H](CCNS(=O)(=O)c2ccc(F)cc2)O[C@@H]1CO)C1CCCC1	–	–	–
CCCC#Cc1ccc2c(c1)O[C@H](CN(C)CC1CC1)[C@H](C)CN([C@@H](C)CO)S2(=O)=O	–	–	–
C[C@H](CO)N1C[C@H](C)[C@H](CN(C)C(=O)c2ccccc2)Oc2cc(/C=C/c3ccccc3)ccc2S1(=O)=O	–	–	–
O=C(c1cccnc1)N1C[C@H]2[C@@H](c3ccccc31)[C@@H](CO)N2Cc1ccc2c(c1)OCO2	26	–	–
